In ChEMBL document CHEMBL1126301, “Anti-HIV-I activity of linked lexitropsins” (J Med Chem, 1992):
In brackets after ≈: the same amount, converted by molar mass. Activity calls are given as the source filed them. No cut-off for these calls is given here.

Columns and labels:
[1] = tested on: Murine leukemia virus; test: Concentration inhibiting moloney murine leukemia retrovirus; assay type: functional
Procedure, shortened: (§1)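 SC-1 cells (3.5 × 10⁴ mL⁻¹) seeded in 5% FBS-MEM 1 day ahead. Compound dilutions added in triplicate, then 20-40 pfu Moloney virus per well, shaken at 0, 30 and 60 min. Incubated 5 days, 37 °C, 5% CO₂; viability checked for toxicity. Then UV 3 min, XC cells overlaid (2 × 10⁵ mL⁻¹), 4 days, 0.5% crystal violet stain, plaques counted. MIC₅₀ interpolated between two dilutions.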

[2] = tested on: Murine leukemia virus; test: Inhibitory activity on moloney murine leukemia retrovirus.; assay type: functional; procedure, shortened: as §1
[3] = Therapeutic index(TI) was measured as ratio of TD50 and MIC50 (Retrovirus); settings: retroviridae
[4] = tested on: Human immunodeficiency virus 1; test: Inhibitory activity against HIV-1 in T4-lymphocytes (CEM cell line).; assay type: functional, organism-based; settings: Human immunodeficiency virus 1, CCRF-CEM
[5] = tested on: CCRF-CEM; test: (§2) Inhibitory activity against T4-lymphocytes (CEM cell line) infected with HIV-1; moderate; assay type: functional, cell-based; settings: Homo sapiens
[6] = tested on: CCRF-CEM; test: Inhibition of T4-lymphocytes (CEM cell line) infected with HIV-1.; assay type: functional, cell-based; settings: Homo sapiens
[7] = tested on: Human immunodeficiency virus 1; test: as §2; assay type: functional, organism-based; settings: CCRF-CEM
[8] = tested on: HIV-1; test: Therapeutic index (TI) was measured as ratio of IC50 and EC50 (HIV-1); settings: human immunodeficiency virus 1; read-out: TI50
[9] = tested on: CCRF-CEM; test: Inhibitory activity against T4-lymphocytes (CEM cell line) infected with HIV-1; inactive; assay type: functional, cell-based; settings: Homo sapiens
[10] = tested on: CCRF-CEM; test: Inhibitory activity against T4-lymphocytes (CEM cell line) infected with HIV-1; active; assay type: functional, cell-based; settings: Homo sapiens

SMILES | TD50 [2] [µg/mL] | TI [3] [TD50/MIC50] | EC50 [4] [µM] | Activity [5] | IC50 [6] [µM] | further results
Cl.Cl.Cl.Cn1cc(NC(=O)c2cc(NC(=O)c3cc(NC(=O)c4cc(C(=O)Nc5cc(C(=O)Nc6cc(C(=O)Nc7cc(C(=O)NCCC(=N)N)n(C)c7)n(C)c6)n(C)c5)cc(C(=O)Nc5cc(C(=O)Nc6cc(C(=O)Nc7cc(C(=O)NCCC(=N)N)n(C)c7)n(C)c6)n(C)c5)c4)cn3C)cn2C)cc1C(=O)NCCC(=N)N | >100 | > 1.6 | – | – | – | MIC50 [1]: 62.8 µg/mL
Cn1cc(NC(=O)c2cc(NC(=O)[C@H]3CCC[C@@H]3C(=O)Nc3cc(C(=O)Nc4cc(C(=O)NCCC(=N)N)n(C)c4)n(C)c3)cn2C)cc1C(=O)NCCC(=N)N | – | – | 46.3 | Moderate | 168 | –
Cn1cc(NC(=O)c2cc(NC(=O)CCCCCCCCCCC(=O)Nc3cc(C(=O)Nc4cc(C(=O)NCCC(=N)N)n(C)c4)n(C)c3)cn2C)cc1C(=O)NCCC(=N)N | – | – | 6.6 | Moderate | 78 | –
Cl.Cl.Cn1cc(NC(=O)c2cc(NC(=O)c3cc(NC(=O)[C@@H]4C5C=CC(C5)[C@H]4C(=O)Nc4cc(C(=O)Nc5cc(C(=O)Nc6cc(C(=O)NCCC(=N)N)n(C)c6)n(C)c5)n(C)c4)cn3C)cn2C)cc1C(=O)NCCC(=N)N | >100 | > 4.54 | – | – | – | –
Cn1cc(NC(=O)c2cc(NC(=O)[C@H]3C[C@@H]3C(=O)Nc3cc(C(=O)Nc4cc(C(=O)NCCC(=N)N)n(C)c4)n(C)c3)cn2C)cc1C(=O)NCCC(=N)N | – | – | 3.44 | Moderate | – | –
Cn1cc(NC(=O)c2cc(NC(=O)c3cc(NC(=O)CCCCCCCCC(=O)Nc4cc(C(=O)Nc5cc(C(=O)Nc6cc(C(=O)NCCC(=N)N)n(C)c6)n(C)c5)n(C)c4)cn3C)cn2C)cc1C(=O)NCCC(=N)N | – | – | – | – | – | Activity [7]: Moderate
Cn1cc(NC(=O)c2cc(NC(=O)[C@@H]3CCC(N)=N3)c[nH]2)cc1C(=O)NCCC(=N)N | – | – | 88 | Moderate | 750 | selectivity ratio [8]: 8.5
Cn1cc(NC(=O)c2cc(NC(=O)c3cc(NC(=O)CCC(=O)Nc4cc(C(=O)Nc5cc(C(=O)Nc6cc(C(=O)NCCC(=N)N)n(C)c6)n(C)c5)n(C)c4)cn3C)cn2C)cc1C(=O)NCCC(=N)N | – | – | – | – | – | Activity [9]: inactive
Cn1cc(NC(=O)[C@H]2CCC(N)=N2)cc1C(=O)NCCC(=N)N | – | – | – | – | > 127 | Activity [9]: inactive
Cn1cc(NC(=O)c2cc(NC(=O)c3cc(NC(=O)CCCCCCCCCCCCCCCCCCCCCCC(=O)Nc4cc(C(=O)Nc5cc(C(=O)Nc6cc(C(=O)NCCC(=N)N)n(C)c6)n(C)c5)n(C)c4)cn3C)cn2C)cc1C(=O)NCCC(=N)N | – | – | – | – | > 120 | Activity [9]: inactive
Cl.Cl.Cn1cc(NC(=O)c2cc(NC(=O)c3cc(NC(=O)c4ccc(C(=O)Nc5cc(C(=O)Nc6cc(C(=O)Nc7cc(C(=O)NCCC(=N)N)n(C)c7)n(C)c6)n(C)c5)cc4)cn3C)cn2C)cc1C(=O)NCCC(=N)N | >100 | > 25.13 | – | – | – | Activity [10]: Active
Cl.Cl.Cn1cc(NC(=O)c2cc(NC(=O)c3cc(NC(=O)C4CCC4C(=O)Nc4cc(C(=O)Nc5cc(C(=O)Nc6cc(C(=O)NCCC(=N)N)n(C)c6)n(C)c5)n(C)c4)cn3C)cn2C)cc1C(=O)NCCC(=N)N (stereo not given) | 83.5 | 1.7 | – | Moderate | – | MIC50 [1]: > 50 µg/mL
Cn1cc(NC(=O)c2cc(NC(=O)c3cccc(C(=O)Nc4cc(C(=O)Nc5cc(C(=O)NCCC(=N)N)n(C)c5)n(C)c4)c3)cn2C)cc1C(=O)NCCC(=N)N | – | – | 3.55 | – | – | Activity [10]: Active
Cn1cc(NC(=O)c2cc(NC(=O)[C@H]3CCC(N)=N3)c[nH]2)cc1C(=O)NCCC(=N)N | – | – | 91 | Moderate | 750 | selectivity ratio [8]: 8.2
Cn1cc(NC(=O)c2cc(NC(=O)[C@H]3C[C@H]3C(=O)Nc3cc(C(=O)Nc4cc(C(=O)NCCC(=N)N)n(C)c4)n(C)c3)cn2C)cc1C(=O)NCCC(=N)N | – | – | 42.5 | Moderate | – | –
Cl.Cl.Cn1cc(NC(=O)c2cc(NC(=O)c3cc(NC(=O)c4cncc(C(=O)Nc5cc(C(=O)Nc6cc(C(=O)Nc7cc(C(=O)NCCC(=N)N)n(C)c7)n(C)c6)n(C)c5)c4)cn3C)cn2C)cc1C(=O)NCCC(=N)N | >100 | – | – | Moderate | – | MIC50 [1]: > 100 µg/mL
Nc1ccn([C@H]2CC[C@@H](CO)O2)c(=O)n1 [ZALCITABINE] | >100 | > 135.14 | – | – | – | MIC50 [1]: 0.74 µg/mL (≈ 3.5 µM)
Cl.Cl.Cn1cc(NC(=O)c2cc(NC(=O)c3cc(NC(=O)c4ccc(C(=O)Nc5cc(C(=O)Nc6cc(C(=O)Nc7cc(C(=O)NCCC(=N)N)n(C)c7)n(C)c6)n(C)c5)nc4)cn3C)cn2C)cc1C(=O)NCCC(=N)N | >100 | > 6.28 | – | – | – | Activity [10]: Active

SMILES | TD50 [2] [µg/mL] | TI [3] [TD50/MIC50] | EC50 [4] [µM] | Activity [5] | IC50 [6] [µM] | further results
Cl.Cl.Cn1cc(NC(=O)c2cc(NC(=O)c3cc(NC(=O)c4ccccc4C(=O)Nc4cc(C(=O)Nc5cc(C(=O)Nc6cc(C(=O)NCCC(=N)N)n(C)c6)n(C)c5)n(C)c4)cn3C)cn2C)cc1C(=O)NCCC(=N)N | >100 | > 1.26 | – | – | – | –
Cn1cc(NC(=O)c2cc(NC(=O)c3cc(NC(=O)CCCCCCC(=O)Nc4cc(C(=O)Nc5cc(C(=O)Nc6cc(C(=O)NCCC(=N)N)n(C)c6)n(C)c5)n(C)c4)cn3C)cn2C)cc1C(=O)NCCC(=N)N | – | – | – | – | > 100 | Activity [9]: inactive
Cn1cc(NC(=O)c2cc(NC(=O)c3ccc(C(=O)Nc4cc(C(=O)Nc5cc(C(=O)NCCC(=N)N)n(C)c5)n(C)c4)cc3)cn2C)cc1C(=O)NCCC(=N)N | – | – | 1.21 | – | 17.9 | Activity [10]: Active; selectivity ratio [8]: 14.8
Cn1cc(NC(=O)c2cc(NC(=O)CCCCCCC(=O)Nc3cc(C(=O)Nc4cc(C(=O)NCCC(=N)N)n(C)c4)n(C)c3)cn2C)cc1C(=O)NCCC(=N)N | – | – | – | – | – | Activity [9]: inactive
Cn1cc(NC(=O)c2cc(NC(=O)/C=C/C(=O)Nc3cc(C(=O)Nc4cc(C(=O)NCCC(=N)N)n(C)c4)n(C)c3)cn2C)cc1C(=O)NCCC(=N)N | – | – | 1.37 | – | – | Activity [10]: Active
Cl.Cl.Cn1cc(NC(=O)c2cc(NC(=O)c3cc(NC(=O)/C=C\C(=O)Nc4cc(C(=O)Nc5cc(C(=O)Nc6cc(C(=O)NCCC(=N)N)n(C)c6)n(C)c5)n(C)c4)cn3C)cn2C)cc1C(=O)NCCC(=N)N | 84.29 | 7.52 | – | – | – | Activity [9]: inactive
Cn1cc(NC(=O)c2cc(NC(=O)CCCCCCCCC(=O)Nc3cc(C(=O)Nc4cc(C(=O)NCCC(=N)N)n(C)c4)n(C)c3)cn2C)cc1C(=O)NCCC(=N)N | – | – | – | – | – | Activity [9]: inactive
Cl.Cl.Cn1cc(NC(=O)c2cc(NC(=O)c3cc(NC(=O)c4cccc(C(=O)Nc5cc(C(=O)Nc6cc(C(=O)Nc7cc(C(=O)NCCC(=N)N)n(C)c7)n(C)c6)n(C)c5)c4)cn3C)cn2C)cc1C(=O)NCCC(=N)N | >100 | 2 | – | – | – | Activity [10]: Active; MIC50 [1]: > 50 µg/mL
Cn1cc(NC(=O)c2cc(NC(=O)[C@H]3CC[C@@H]3C(=O)Nc3cc(C(=O)Nc4cc(C(=O)NCCC(=N)N)n(C)c4)n(C)c3)cn2C)cc1C(=O)NCCC(=N)N | – | – | 0.42 | – | – | Activity [10]: Active
Cn1cc(NC(=O)c2cc(NC(=O)CCCCCCCCCC(=O)Nc3cc(C(=O)Nc4cc(C(=O)NCCC(=N)N)n(C)c4)n(C)c3)cn2C)cc1C(=O)NCCC(=N)N | – | – | 3.9 | Moderate | 57 | selectivity ratio [8]: 14.6
Cl.Cl.Cn1cc(NC(=O)c2cc(NC(=O)c3cc(NC(=O)c4cccc(C(=O)Nc5cc(C(=O)Nc6cc(C(=O)Nc7cc(C(=O)NCCC(=N)N)n(C)c7)n(C)c6)n(C)c5)n4)cn3C)cn2C)cc1C(=O)NCCC(=N)N | >100 | > 4.4 | – | – | – | Activity [10]: Active
Cn1cc(NC(=O)c2cc(NC(=O)/C=C\C(=O)Nc3cc(C(=O)Nc4cc(C(=O)NCCC(=N)N)n(C)c4)n(C)c3)cn2C)cc1C(=O)NCCC(=N)N | – | – | 0.35 | – | – | Activity [10]: Active
Cn1cc(NC(=O)c2cc(NC(=O)Nc3cc(C(=O)Nc4cc(C(=O)NCCC(=N)N)n(C)c4)n(C)c3)cn2C)cc1C(=O)NCCC(=N)N | – | – | 11.9 | Moderate | – | –
Cn1cc(NC(=O)c2cc(NC(=O)[C@@H]3CCCC[C@H]3C(=O)Nc3cc(C(=O)Nc4cc(C(=O)NCCC(=N)N)n(C)c4)n(C)c3)cn2C)cc1C(=O)NCCC(=N)N | – | – | 5.6 | Moderate | 181 | –
Cn1cc(NC(=O)[C@@H]2CCC(N)=N2)cc1C(=O)NCCC(=N)N | – | – | – | – | > 127 | Activity [9]: inactive
Cc1cn([C@H]2C[C@H](N=[N+]=[N-])[C@@H](CO)O2)c(=O)[nH]c1=O [ZIDOVUDINE] | >100 | > 714000 | – | – | – | MIC50 [1]: 0.0014 µg/mL (≈ 0.00524 µM)
Cl.Cl.Cn1cc(NC(=O)c2cc(NC(=O)c3cc(NC(=O)/C=C/C(=O)Nc4cc(C(=O)Nc5cc(C(=O)Nc6cc(C(=O)NCCC(=N)N)n(C)c6)n(C)c5)n(C)c4)cn3C)cn2C)cc1C(=O)NCCC(=N)N | 100 | 625 | – | – | – | Activity [10]: Active
